Test [1] addresses T1, L-lactate dehydrogenase A chain (Homo sapiens, UniProt P00338). Nature of the test: Inhibition of recombinant human LDHA using sodium pyruvate as substrate preincubated for 5 mins followed by diaphorase/resazurin addition and measured after 20 mins by fluorescence based assay. For orientation: Resazurin is reduced to fluorescent resorufin, in cell work by metabolically active cells.

In test [2] the target is T1, L-lactate dehydrogenase A chain. Nature of the test: Inhibition of LDHA in human A673 cells assessed as decrease in lactate production incubated for 2 hrs by lactate oxidase-coupled fluorescence based assay. Format: cell-based.
For the next test, the system named is A673. Nature of the test: Cytotoxicity against human A673 cells assessed as reduction in cell viability after 48 hrs by CellTiter-Glo assay. Format: functional, cell-based. The conditions noted are these: A673, 48 h. Background: ATP-based viability assays read luminescence as a measure of living cells.
In test [3] the target is T1, L-lactate dehydrogenase A chain. Nature of the test: Inhibition of LDHA in human MIA PaCa-2 cells assessed as decrease in lactate production incubated for 2 hrs by lactate oxidase-coupled fluorescence based assay. Format: cell-based.
In a further test the test system is MIA PaCa-2. Nature of the test: Cytotoxicity against human MIA PaCa-2 cells assessed as reduction in cell viability after 48 hrs by CellTiter-Glo assay. The test is classed as functional, cell-based. The conditions noted are these: MIA PaCa-2, 48 h.
The target of test [4] is T1, L-lactate dehydrogenase A chain. Description: Inhibition of GS[HiBiT]GS-tagged LDHA (unknown origin) expressed in HEK-293T cells measured after 1 hr by […]. The test is classed as cell-based. In a few lines:
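HEK293T cells were transiently transfected for 24 h with CMV-driven LDHA carrying a C-terminal GS[HiBiT]GS tag, then reseeded at 2500 cells/well in DPBS with Ca/Mg and 1 g/L glucose. […] Cells were lysed with NP40, and 11S (100 nM final) plus furimazine was added.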
A general note: The HiBiT peptide binds its large partner to form an active luciferase.

The target of test [5] is L-lactate dehydrogenase B chain (Homo sapiens) (UniProt P07195). Nature of the test: Inhibition of recombinant human LDHB using sodium pyruvate as substrate preincubated for 5 mins followed by diaphorase/resazurin addition and measured after 20 mins by fluorescence based assay.
Chain of L-lactate dehydrogenase B chain (Homo sapiens) (P07195 2-334 limits assumed): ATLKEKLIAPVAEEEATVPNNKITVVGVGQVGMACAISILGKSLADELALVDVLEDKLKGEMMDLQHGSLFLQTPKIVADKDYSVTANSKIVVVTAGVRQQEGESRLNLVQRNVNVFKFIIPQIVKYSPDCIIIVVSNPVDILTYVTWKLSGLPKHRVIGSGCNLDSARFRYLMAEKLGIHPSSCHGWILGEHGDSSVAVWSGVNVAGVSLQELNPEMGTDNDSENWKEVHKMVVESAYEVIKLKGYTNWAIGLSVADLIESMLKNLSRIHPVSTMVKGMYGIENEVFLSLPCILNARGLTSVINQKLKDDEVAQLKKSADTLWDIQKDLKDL
The species entered for another test is Sus scrofa. Nature of the test: Inhibition of porcine heart MDH using malic acid as substrate preincubated for 10 mins followed by substrate addition and measured after 5 mins by resazurin based fluorescence based assay. The conditions noted are these: time 15.0 min.

pIC50: −log10 of the molar value. The source made the active and inactive calls. The rule behind the calls is not given here. Bounds are passed on as bounds.

One may read the pIC50 as the IC50 on a negative log10 scale, so that one unit is a factor of ten. Regarding `Cc1nc(C#Cc2cccc(-c3nn(-c4nc(C(=O)O)cs4)c(CCC4CC4)c3Cc3ccc(S(N)(=O)=O)c(F)c3)c2)cs1`, the pIC50 in test [1] is 7.62; in test [2], 6.52; with A673, 6.66; in test [3] it was 6.60; with MIA PaCa-2, 6.66; in test [4] it was 7.05. Further, the inhibition result in test [5] is “Active”. The inhibition entry in the test filed under Sus scrofa is “inactive”.
Consider `NS(=O)(=O)c1ccc(Cc2c(-c3ccc(F)c(-c4ccccc4)c3)nn(-c3nc(C(=O)O)cs3)c2CC2CC2)cc1`, for which the negative-log IC50 (pIC50) in test [1] was 7.64; in test [2], 6.08; with A673, 5.58; in test [3] it was 5.91; in the test on MIA PaCa-2, 5.07; in test [4] it was 6.40. In addition, the inhibition result in test [5] is “Active”. Further, in the test listed under Sus scrofa, the inhibition entry was “inactive”.
Regarding `NS(=O)(=O)c1ccc(Cc2c(-c3cccc(C#CC4CCCC4)c3)nn(-c3nc(C(=O)O)cs3)c2CC2CC2)cc1F`, the pIC50 in test [1] is 7.33; in test [2], 6.53; in the test on A673, 6.38; in test [3], 6.55; in the test with MIA PaCa-2, 6.42; in test [4], 7.05. The inhibition result in test [5] was “Active”. The inhibition result in the test listed under Sus scrofa is “inactive”.
As to `NS(=O)(=O)c1ccc(Cc2c(-c3cccc(C#Cc4ccc(Cl)s4)c3)nn(-c3nc(C(=O)O)cs3)c2CC2CC2)cc1F`, the pIC50 in test [1] was 6.78; in test [2], 6.66; with A673, 6.34; in test [3], 6.39; with MIA PaCa-2 it was 6.25; in test [4], 6.95. The inhibition entry in test [5] is “Active”. The inhibition entry in the test filed under Sus scrofa is “inactive”.
With `NS(=O)(=O)c1ccc(Cc2c(-c3ccc(F)c(C#CCC4CC4)c3)nn(-c3nc(C(=O)O)cs3)c2CC2CC2)cc1F`, the negative-log IC50 (pIC50) is 7.51 in test [1]; 6.63 in test [2]; 5.99 with A673; 6.59 in test [3]; 5.99 in the test with MIA PaCa-2; 7.05 in test [4]. For the same compound, the inhibition result in test [5] was “Active”. Further, the inhibition result in the test listed under Sus scrofa is “inactive”.
Turning to `CC(C)c1ccc(C#Cc2cccc(-c3nn(-c4nc(C(=O)O)cs4)c(CC4CC4)c3Cc3ccc(S(N)(=O)=O)c(F)c3)c2)s1`, the pIC50 was 6.41 in test [1]; 6.53 in test [2]; 6.28 with A673; 6.69 in test [3]; 6.23 in the test with MIA PaCa-2; 6.75 in test [4]. Moreover, the inhibition result in test [5] was “Active”. In addition, the inhibition entry in the test listed under Sus scrofa is “inactive”.
Consider `Cc1ccc(/C=C/c2cccc(-c3nn(-c4nc(C(=O)O)cs4)c(CC4CC4)c3Cc3ccc(S(N)(=O)=O)c(F)c3)c2)s1`, for which the pIC50 in test [1] was 7.28; in test [2], 6.45; in the test on A673 it was 6.34; in test [3], 6.48; in the test on MIA PaCa-2 it was 6.33; in test [4], 6.80. In test [5], the inhibition entry is “Active”. For the same compound, the inhibition result in the test filed under Sus scrofa was “inactive”.
Turning to `NS(=O)(=O)c1ccc(Cc2c(-c3ccc(F)c(C#CCC4CCCO4)c3)nn(-c3nc(C(=O)O)cs3)c2CC2CC2)cc1F` (stereo not drawn), the pIC50 was 8.05 in test [1]; 6.03 in test [2]; 5.86 in the test on A673; 6.03 in test [3]; 5.91 in the test on MIA PaCa-2; 6.75 in test [4]. For the same compound, the inhibition result in test [5] is “Active”. The inhibition entry in the test filed under Sus scrofa was “inactive”.
As to `CC(C)CC#Cc1cc(-c2nn(-c3nc(C(=O)O)cs3)c(CC3CC3)c2Cc2ccc(S(N)(=O)=O)c(F)c2)ccc1F`, the negative logarithm of the IC50 (pIC50) in test [1] is 7.27; in test [2], 6.55; in the test on A673, 6.03; in test [3] it was 6.31; in the test with MIA PaCa-2, 6.04; in test [4], 7.05. Further, in test [5], the inhibition result is “Active”. Also, the inhibition result in the test filed under Sus scrofa is “inactive”.
As for `NS(=O)(=O)c1ccc(Cc2c(-c3ccc(F)c(C#CC(F)(F)F)c3)nn(-c3nc(C(=O)O)cs3)c2CC2CC2)cc1F`, the negative-log IC50 (pIC50) in test [1] was 6.35; in test [2], less than 4.52; in the test on A673 it was less than 4.52; in test [3], less than 4.52; in the test with MIA PaCa-2, less than 4.52; in test [4], 4.85. For the same compound, in test [5], the inhibition result is “Active”. Besides, the inhibition entry in the test filed under Sus scrofa is “inactive”.
`CC(C)C#Cc1cc(-c2nn(-c3nc(C(=O)O)cs3)c(CC3CC3)c2Cc2ccc(S(N)(=O)=O)c(F)c2)ccc1F`: the negative-log IC50 (pIC50) in test [1] is 7.68; in test [2], 6.55; in the test on A673, 6.00; in test [3], 6.31; in the test with MIA PaCa-2, 6.12; in test [4], 5.69. In addition, the inhibition entry in test [5] is “Active”. For the same compound, the inhibition result in the test listed under Sus scrofa is “inactive”.
As to `C#Cc1cc(-c2nn(-c3nc(C(=O)O)cs3)c(CC3CC3)c2Cc2ccc(S(N)(=O)=O)c(F)c2)ccc1F`, the pIC50 in test [1] is 8.05; in test [2] it was 6.04; in the test on A673 it was 5.36; in test [3] it was 6.18; in the test on MIA PaCa-2, 5.40; in test [4] it was 6.60. Besides, the inhibition result in test [5] is “Active”. Further, the inhibition entry in the test listed under Sus scrofa is “inactive”.
In the case of `NS(=O)(=O)c1ccc(Cc2c(-c3cccc(-c4ccccc4)c3)nn(-c3nc(C(=O)O)cs3)c2CC2CC2)cc1F`, the pIC50 was 7.60 in test [1]; 6.21 in test [2]; 5.94 in the test on A673; 6.06 in test [3]; 5.47 in the test on MIA PaCa-2; 6.82 in test [4]. In test [5], the inhibition entry was “Active”. For the same compound, the inhibition result in the test listed under Sus scrofa was “inactive”.
Regarding `NS(=O)(=O)c1ccc(Cc2c(-c3cccc(C#Cc4ccc(C(F)F)s4)c3)nn(-c3nc(C(=O)O)cs3)c2CC2CC2)cc1F`, the pIC50 in test [1] is 6.81; in test [2], 6.46; with A673, 6.28; in test [3], 6.54; in the test with MIA PaCa-2, 6.28; in test [4] it was 6.87. In addition, in test [5], the inhibition entry is “Active”. Also, the inhibition entry in the test listed under Sus scrofa was “inactive”.
As for `NS(=O)(=O)c1ccc(Cc2c(-c3ccc(F)c(C#CC(F)F)c3)nn(-c3nc(C(=O)O)cs3)c2CC2CC2)cc1F`, the negative-log IC50 (pIC50) in test [1] is 7.82; in test [2], 6.03; in the test with A673 it was 5.83; in test [3] it was 6.13; in the test on MIA PaCa-2, 5.88; in test [4], 6.79. For the same compound, the inhibition result in test [5] was “Active”. In addition, in the test filed under Sus scrofa, the inhibition entry was “inactive”.
Turning to `N#CC#Cc1cc(-c2nn(-c3nc(C(=O)O)cs3)c(CC3CC3)c2Cc2ccc(S(N)(=O)=O)c(F)c2)ccc1F`, the pIC50 is 7.82 in test [1]; 5.40 in test [2]; less than 4.52 in the test on A673; 5.36 in test [3]; less than 4.52 in the test on MIA PaCa-2; 6.32 in test [4]. Besides, the inhibition result in test [5] is “Active”. For the same compound, the inhibition result in the test filed under Sus scrofa is “inactive”.

The values are drawn from ChEMBL document CHEMBL4665801, “Pyrazole-Based Lactate Dehydrogenase Inhibitors with Optimized Cell Activity and Pharmacokinetic Properties” (J Med Chem, 2020).
